Reference: PMC10100219 (Chemistry (Weinheim an Der Bergstrasse, Germany), 2022)
Substitutions are numbered along the chain they refer to.

Columns and labels:
Experiment in all cases: UV-Vis titration, Soret spin-state shift
Assay type in all cases: binding
[1] = target: T1, CYP199A4 (Rhodopseudomonas palustris, UniProt Q2IU02)
T1 sequence (Q2IU02 1-410): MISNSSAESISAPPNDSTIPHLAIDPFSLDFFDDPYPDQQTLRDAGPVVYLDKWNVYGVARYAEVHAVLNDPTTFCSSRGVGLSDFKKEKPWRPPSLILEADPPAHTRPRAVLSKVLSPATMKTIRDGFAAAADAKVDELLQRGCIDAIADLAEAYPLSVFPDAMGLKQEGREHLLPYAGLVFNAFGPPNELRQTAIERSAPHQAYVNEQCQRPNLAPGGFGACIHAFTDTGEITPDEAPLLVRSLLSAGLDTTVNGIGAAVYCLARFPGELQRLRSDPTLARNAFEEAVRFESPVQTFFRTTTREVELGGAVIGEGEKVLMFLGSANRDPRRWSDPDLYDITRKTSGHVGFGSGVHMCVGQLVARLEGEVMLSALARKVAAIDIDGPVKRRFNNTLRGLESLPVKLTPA

[2] = target: T2, CYP199A4 (Rhodopseudomonas palustris, UniProt Q2IU02, D252N)
T2 sequence (Q2IU02 1-410 D252N): T1 sequence (Q2IU02 1-410) with D252N
How it was run: (§1)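 CYP199A4 mutants (D251N, T252A) from Rhodopseudomonas palustris HaA2 were titrated with para-substituted benzoic acid test compounds, with UV-Vis monitoring to obtain Kd. Spectra were recorded from 700 to 250 nm at 600 nm min⁻¹, and repeated at 60 nm min⁻¹ to verify small Soret shifts. P450 concentration came from pyridine hemochromogen extinction coefficients: D251N 123±1, T252A 120±4 mM⁻¹ cm⁻¹.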

[3] = target: T3, CYP199A4 (Rhodopseudomonas palustris, UniProt Q2IU02, T253A)
T3 sequence (Q2IU02 1-410 T253A): T1 sequence (Q2IU02 1-410) with T253A
How it was run: as §1

Row | Structure (SMILES) | Kd [1] | Kd [2] | Kd [3]
1 | CSc1ccc(C(=O)O)cc1 [4‐methylthiobenzoic acid] | 2300 ± 300 nM | 830 ± 80 nM | 1400 ± 100 nM
2 | CCSc1ccc(C(=O)O)cc1 [4‐ethylthiobenzoic acid] | 990 ± 50 nM | – | 250 ± 50 nM
